# OX1R antag-1: antagonists of human orexin 1 receptor (OX1R). Orexin/Hypocretin receptor type 1 (Homo sapiens), O43613. OX1R-expressing cells, FRET antagonist read-out. inhibition, % at 6.6 µM. 330,000 tested, 1.8% active. AID 485270, 2010; in the data active = inhibition mostly above about 38%, no sharp cut-off; inactive = mostly below about 40%
# Target sequence (O43613 whole entry, looked up): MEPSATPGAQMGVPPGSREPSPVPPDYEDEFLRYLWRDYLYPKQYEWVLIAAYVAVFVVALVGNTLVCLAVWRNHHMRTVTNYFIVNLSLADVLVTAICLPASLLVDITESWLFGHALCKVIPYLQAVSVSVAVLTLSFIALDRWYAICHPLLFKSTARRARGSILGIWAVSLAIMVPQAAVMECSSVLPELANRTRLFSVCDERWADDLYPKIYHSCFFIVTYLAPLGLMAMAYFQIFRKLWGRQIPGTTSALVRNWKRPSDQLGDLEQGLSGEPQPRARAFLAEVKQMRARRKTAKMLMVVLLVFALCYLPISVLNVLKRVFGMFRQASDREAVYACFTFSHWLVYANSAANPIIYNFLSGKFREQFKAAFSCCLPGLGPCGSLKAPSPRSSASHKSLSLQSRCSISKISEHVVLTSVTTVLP
# OX1R antag-2: OX1R (HCRTR1) antagonists, primary screen, fluorescence, CHO/OX1R cells, Fluo-8 calcium, orexin A; Orexin/Hypocretin receptor type 1 (Homo sapiens), O43613; Fluo-8 calcium fluorescence; inhibition, % at 5 µM; 330,000 tested, 0.43% active; AID 434989, 2010;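 active = inhibition above its plate's threshold, mean inhibition of all tested compounds on the plate plus 3 SD, cut at about 37% in these data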
# GPR7 antag: GPR7 receptor antagonists, primary screen, cell-based, fluorescence, single concentration; Neuropeptides B/W receptor type 1 (Homo sapiens), P48145; GPR7-expressing cells, fluorescence antagonist assay; inhibition, % at 4.4 µM; 290,000 tested, 1.1% active; in the data active = inhibition above about 16%, passing the limit was not always enough;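 also: cells stimulated with the agonist NPW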
# MPTP block: mitochondrial permeability transition pore inhibitors, primary screen, biochemical, isolated mouse mitochondria, absorbance. AID 602449, 2012. inhibition, % at 10 µM. 360,000 tested, 1.4% active. Ca2+ swelling absorbance, 30 min;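 active = inhibition of 50% or more, scaled per plate between neutral and stimulator controls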
# CHO parental Ca: ATP-evoked calcium signal inhibitors, parental CHO, primary screen, counter-screen for OX1R antagonist project, cell-based, fluorescence, Fluo-8 calcium dye; parental CHO-K1, ATP-induced calcium, Fluo-8 fluorescence; inhibition, % at 5.6 µM; 330,000 tested, 0.63% active;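 active = inhibition above that plate's mean sample inhibition plus 3 SD, cut at about 26% in these data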
#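 Test system: untransfected parental CHO cell line; also added: ATP stimulus; dosing: 5.6 µM, single dose; signal: calcium-sensitive Fluo-8 fluorescence; measure: percent inhibition of ATP-evoked calcium rise, normalized to controls; benchmarks: low control ATP plus DMSO, high control DMSO only; replication: one well per compound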
# A number is an active result; i = inactive; nt = no result shown. This is a sample that favours compounds with a hit; in the whole collection about 3.8% have one here.
SMILES,OX1R antag-1,OX1R antag-2,GPR7 antag,MPTP block,CHO parental Ca
O=C(CCCCn1ccc(=O)[nH]c1=O)Nc1ccc(O)c(C(=O)O)c1,nt,nt,nt,i,nt
N#Cc1c(-c2ccc(Cl)cc2)ccn2nc(CCC(=O)O)nc12,56,i,i,i,i
Cc1cccc(OC2CCN(Cc3nc(CC4CC4)no3)CC2)c1,i,i,20,i,i
Cc1ccccc1S(=O)(=O)NC(=O)C1(C)CCN1C(=O)c1cccc2ccccc12 (stereo not given),nt,nt,nt,i,nt
CN(C(=O)CSc1nnnn1-c1ccccc1)C1CCS(=O)(=O)C1 (stereo not given),i,i,19,i,i
CCn1c(SCC(=O)NCc2ccccc2)nnc1C(CO)NC(=O)c1ccccc1 (stereo not given),i,i,i,i,i
COc1cc(/C=C2\SC(=O)N(CCNC(=O)c3sc4cc(F)ccc4c3Cl)C2=O)cc(OC)c1OC,i,i,i,i,i
CC1CCN(CCC(=O)N/N=C/c2ccc([N+](=O)[O-])cc2)CC1,45,i,i,i,i
COc1ccc(N2C(=O)NC(=O)C2=O)cc1,i,i,i,i,i
Cc1ccc(C)c(C(C)NC(=S)NCc2ccc(F)cc2)c1 (stereo not given),i,41.4,i,i,66.7
COC(=O)c1ccccc1NC(=S)NC(NC(=O)c1ccccc1[N+](=O)[O-])C(Cl)(Cl)Cl (stereo not given),i,i,i,i,i
c1csc(-c2cn3ccc4ccccc4c3n2)c1,74.5,i,i,i,i
CCn1c(O)c(N=NC(=O)CNC(=O)/C=C/c2ccco2)c2ccccc21,36,i,i,i,i
O=C(NNc1nc(=O)c2cccnc2s1)c1ccccc1O,i,i,i,i,i
COc1ccc(S(=O)(=O)N2CCCOC2CNC(=O)C(=O)NCCc2ccco2)cc1C (stereo not given),70,i,i,i,i
CCOc1ccc(S(=O)(=O)N2CCOCC2)cc1NC(=O)CN1C(=O)NC2(CCCCC2)C1=O,i,i,nt,i,i
COc1ccc(C(=O)NC(C(=O)NCC2(N3CCCCC3)CCCCC2)C(C)C)cc1 (stereo not given),i,i,nt,i,i
CCOCCCNc1nc2c(C)cccn2c(=O)c1/C=C1\SC(=S)N(C(C)CC)C1=O (stereo not given),i,45,i,i,i
O=C(Nc1cccc(S(=O)(=O)Nc2ccccc2F)c1)c1ccc2ccccc2n1,82,i,i,i,i
CSc1ncccc1C(=O)OCC(=O)c1cccs1,i,i,i,i,i
COc1ccc(OC)c(N(CC(=O)NC2CC3CCC2C3)S(=O)(=O)c2ccccc2)c1 (stereo not given),46,i,i,i,i
Nc1nc(NCCOCCO)nc(NCC2CCCO2)c1[N+](=O)[O-] (stereo not given),i,i,i,i,i
Cc1ccc(S(=O)(=O)N2[C@@H](c3ccc(C(C)(C)C)cc3)C(C(=O)O)=CC[C@H]2c2ccc(Cl)cc2)cc1,i,i,nt,i,41.4
Cc1ccc2c(c1)-c1c(cnn1CC(=O)N(Cc1ccco1)C1CCCCC1)CO2,52,i,i,i,i
CC(=O)c1cccc(OCC(O)CNCCc2ccc(Cl)cc2)c1 (stereo not given),i,i,i,i,i
SMILES,OX1R antag-1,OX1R antag-2,GPR7 antag,MPTP block,CHO parental Ca
CCOc1ccccc1NCc1cc(=O)oc2cc(C)c(O)cc12,nt,nt,i,i,nt
CCOC(=O)c1sc(C)c2c(=O)n(CC)nnc12,63,i,i,i,i
COc1cc(/C=C(\C#N)c2nc3c(s2)CCCC3)ccc1O,i,94,i,nt,82
COc1ccc(N(CC(=O)NCCC2=CCCCC2)S(=O)(=O)c2ccccc2)c(OC)c1,62,i,i,i,i
Cc1cccc(CN2CCC(n3nccc3NC(=O)CCCc3ccccc3)CC2)n1,i,i,i,i,i
C/C(=N/NC(=O)Cc1ccccc1)c1ccc(C)s1,i,i,i,i,i
O=[N+]([O-])c1cccc(-c2ccc(/C=N/n3c(-c4ccccc4)n[nH]c3=S)o2)c1,i,i,i,i,i
Cn1c(N=Nc2ccccc2)nc2ccccc21,64,i,i,i,i
Cc1n[nH]c(=S)n1/N=C/c1ccc(-c2ccccc2[N+](=O)[O-])o1,68,i,i,i,i
COc1ccccc1NC(=O)N1CCN(c2cccc(C(F)(F)F)c2)CC1,i,i,i,i,i
Cn1c(-c2ccc([N+](=O)[O-])cc2)nc2ccccc21,51,i,i,i,i
COc1ccc2nc(SCC(=O)NN)cc(C)c2c1,49,i,i,i,i
CCCN(CC(=O)Nc1cc(Cl)ccc1Cl)C(=O)/C=C/c1cc(OC)ccc1OC,43,i,nt,i,i
CSCc1cc(N(C)c2ccccc2)nc(-c2ccccc2)n1,i,i,i,i,i
CC(=O)OC[C@]12CC[C@H]3[C@@](C)(CC[C@H]4C(C)(C)CCC[C@]34C)[C@@H]1C[C@H](C1=CC(=O)O[C@@H]1OC(C)=O)O2,i,i,nt,nt,64
CC(=O)Nc1ccc(NC(=O)CSc2nnc3ccc(-c4cccnc4)nn23)cc1,50,i,nt,i,i
COc1ccc(CCNC(=O)CSc2nnc(-c3ccccc3)c3ccccc23)cc1OC,73,i,i,i,i
Cc1ccc(S(=O)(=O)c2nc(NN(C)C)sc2Cl)cc1,i,i,i,i,i
O=C(Nc1cccnc1)C1CCCN1S(=O)(=O)c1ccc(Cl)c(Cl)c1 (stereo not given),62.6,i,i,i,i
COc1cccc(NC(=O)Nc2ccc(CC(=O)O)cc2)c1,i,i,i,i,i
COc1ccc(S(=O)(=O)Cc2ccc(C(=O)N3CCN(c4cccc(C)c4C)CC3)o2)cc1,i,i,i,i,48
COc1ccc(CN(C)S(=O)(=O)c2nnc(NC(=O)c3cccc(F)c3)s2)cc1OC,43,i,i,i,i
CCNC(=S)N1CCC(C(=O)c2ccc(F)cc2)CC1,nt,nt,nt,i,nt
Cc1ccc(S(=O)(=O)Cc2ccc(C(=O)N3CCN(c4cccc(C)c4C)CC3)o2)cc1,i,i,i,i,i
Cc1cccc(OCC(=O)Nc2ccccc2N2CCCCC2)c1,i,i,i,i,i
SMILES,OX1R antag-1,OX1R antag-2,GPR7 antag,MPTP block,CHO parental Ca
O=C(N/N=C/c1ccc(Cl)c([N+](=O)[O-])c1)c1ccc2nc[nH]c2c1,58,i,i,i,i
CCC(CC)N=C1NS(=O)(=O)c2cc([N+](=O)[O-])ccc21,55,i,i,i,i
CN1C(=O)c2cccc3c(S(=O)(=O)Nc4ccccn4)ccc1c23,68,i,i,i,i
O=C(COC(=O)c1c[nH]c2ccccc12)Nc1ccccc1,i,i,nt,i,i
CCNc1nc(OC)nc(N(OC)S(=O)(=O)c2ccc(C)cc2)n1,i,i,i,i,i
CC1(c2ccccc2Cl)NC(=O)N(CC(=O)Nc2ccccc2OC(F)F)C1=O (stereo not given),43,i,i,i,i

# Bioassay records deposited in PubChem BioAssay by several laboratories.
